Among the data in the RNAGym collection of RNA variant scans (doi:10.1126/science.aae0568) are yeast fitness values, retold here.

B1: tRNA (parent)
chain: GUUCCGUUGGCGUAAUGGUAACGCGUCUCCCUCCUAAGGAGAAGACUGCGGGUUCGAGUCCCGUACGGAACG

Variants at the floor of the assay were thinned out. Where only a bound is given, the exact number is not on record here.

Variants of B1 are the subject of the data set. As to the kind of experiment: yeast fitness relative to wild type (ratio to wild type); higher = fitter; tRNA-Arg(CCU), competitive growth, 37 C, YPD. The method in brief:
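Genotype frequency changes were the basis for Darwinian fitness relative to wild type. The frequencies came from 100-nucleotide paired-end sequencing of gene amplicons from the start population and each end population of pooled yeast strains with tRNA-Arg(CCU) gene variants at the native locus. Competition ran in YPD at 37°C for 24 hours in six replicates, genotypes needed ≥ 100 starting reads, and estimates < 0.5 were set to 0.5.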
Turning to GUUCCGUAGGCGUAAUGGUAACGCGUCUCCCUCCUUAGGAGAAGACUGCGGGUUGGAGCCCCGUACGGCACG [U8A A36U C55G U59C A69C], the yeast fitness is 0.794.
For GUUCCGUUGGCGUAAUGGUAACGCGUCUCCCUCCUUAGGAGAAGACUGCGGGUUCGGGUCCCCUACGGAACG [A36U A57G G63C] the value was 0.563; for GUUCCGUUGGCAUAAUGGUAACGCGUCUCCCCCCUAAGGAGAAGACUGCGGGUUCGAGUCCCGUACGGAACG [G12A U32C], 0.914; for GUUCCGUUGGCGUAAGGGUAACGCGUCUCCCUCCUAAGGAGAAGACUGCGGGUUCGAGUCCCCUACGGAACG [U16G G63C], 0.694.
GUUCCGUUGGCGAAAUGGUAACGCGUCUCCGUUCUACGGAGAAGACUGCGGGUUCGAGUCCCGUUCGGAACG [U13A C31G C33U A37C A65U]: the yeast fitness is ≤ 0.5.
In the case of GUUCCGUUGGCGUAAUGGUAACGGGUCUCCCUCCUAAGGAGAAGACUGCGGGUUCGAGUCGCGUACGAAACG [C24G C61G G68A], the yeast fitness is ≤ 0.5.
Consider GUUCCGUUGGCGUAAUGGUAACGCGUCUCCGUCCUAAGGAGAAGACUGCGGGUUCGAGUCCCGUACAGAACG [C31G G67A], for which the yeast fitness stood at 0.859.
For GUUCCGUUGGCGUAAUGGUAACGCGUCUCCCCCCUAAGGAGAAGACUGCGGGUUCGAGUCUCGUACGAAACG [U32C C61U G68A] the value was 0.586.
Consider GUUACGUUGGCGUAAGGGUAAUUCGUCUCCCUCCUAAGGAGCAGACUGCCGGUUCGAGUCCCGUAUGGAACG [C4A U16G C22U G23U A42C G50C C66U], for which the yeast fitness was ≤ 0.5.
For GUUCAGCUGGCGUAAUGGUAACGCGUCUCCCUCCUAAGGAGAAGACUGCGGGUUCGAGUCCCCUACGGAACG [C5A U7C G63C] the value was ≤ 0.5; for GUUCGGUUGGCGUAAUGGUAACGCGUCUCCCUCCUACGGAGAAGACUGCGAGCUCGAGUCCAGUACGGAACG [C5G A37C G51A U53C C62A], ≤ 0.5; for GUUCCGUUGGCGUAAGGGUAACGCGUCUCCCUCCUAAGGAGAAGACUGCGGGUUUGAGUCCCGUACCGAACG [U16G C55U G67C], ≤ 0.5.
On to GUUCCGAUGGCGUAAUGGUAACGCGUCUUCCUCAUAAGGAGAAGACUGCCGGUUCGAGUCCCGUCCGGAACG [U7A C29U C34A G50C A65C], for which the yeast fitness is ≤ 0.5.
Take GUUCCGUUGGCGUAAUGGUAACGCGUCCCCCUCCUAAGGAGAAGAAUGCGGGUUCGAGUCCAGAACGGAACG [U28C C46A C62A U64A]: the yeast fitness is ≤ 0.5.
In the case of GUUCCAUUGGCGUAAUGGUACCGCGUCUCCCUCCUAAGGAGAAGACUGCGGGUUCGAGUCCUGUACGGAACG [G6A A21C C62U], the yeast fitness was ≤ 0.5.
For GUUCCGUUGGCGUAAUGGUAACGCGUCUCACUCCUAAGGAGAAGUCUGAGGGUUCGAGUCCCUUACGGAUCG [C30A A45U C49A G63U A70U] the value was 0.523.
For GUUCCGUUGGCAUGAUGGUAACGGGUCUCCCUCCUAAGGUGAAGAAUGCGGCUUCGAGUCCCGUACGGAACG [G12A A14G C24G A40U C46A G52C] the value was ≤ 0.5.
On to GUUCCGUUGCCGUAAUGGUAACGCGUUUCCCUCCUAAGGAGAAGACUGCGGGUUCGAGUCCCGUAGGGAACG [G10C C27U C66G], for which the yeast fitness is ≤ 0.5.
For the variant GUUCCGUUGGCGUAAUGGUAACGGGUCUCCCUCCUAAGGGGAAGACUGCCGGUUCGAGUCCCGUAUGGAACG [C24G A40G G50C C66U], the yeast fitness was ≤ 0.5.
On to GUUCCGUUCGCGUAAUGGUAACGCGUCUCCCUCCUAGGGAAAAGACUGCGGGUUCGAGUCGCGUACGGAACG [G9C A37G G41A C61G], for which the yeast fitness was ≤ 0.5.
The value for GUUGCGUUGGCGUUAUGGUAACGCGUCUCCUUCCUAAGGGGAAGACUGCGGGUUCGAGUCCCGUACGGAACG [C4G A14U C31U A40G] was ≤ 0.5.
For GUUCCGUUGGUGAAAUGGUAACGCGUCUCACUACUAAGGAGAAGACUGCGGGUUCGUGUCCCGUACGGAACG [C11U U13A C30A C33A A57U] the value was ≤ 0.5.
On to GUUCCGUUGGCAUAAUGGUAACGCGUCUCCCUCCUAAGGAGGAGACUGCGGGUACGAGUCCCGUCCGGAACG [G12A A42G U54A A65C], for which the yeast fitness was ≤ 0.5.
Consider GCUCCGUUGGCGUAAUGGUAACGCGUCUCCCUCCUAAGGAGAAGACUGGGGGUUUGAGUCCCGUACGGAACG [U2C C49G C55U], for which the yeast fitness is 0.573.
On to GUUCCGUUGGGGUAAUGGUAAGGCGUCUCCCUCCUAAGGAGAAGACUGCGGGUUCGAGUCCCGUACGGAACG [C11G C22G], for which the yeast fitness was determined as 0.675.
The value for GUUCCGUCGGAGUACUGGUAACGCGUCUCCCUCCUAAGGAGAAGACUGUGGGUUCGGGUCUCGUACGGAACG [U8C C11A A15C C49U A57G C61U] was ≤ 0.5; that for GUUCCAUUGGCGUAAUGGUAACGCGUCUCCCUCCUAAGAAGAAGACUGCGGGUUCGAGUCCCGUACGGAACG [G6A G39A] was 0.916; that for GUUCCGUUGGCGUGAUGGUAACGGGUCUCCCUCCUAAGGGGAAGACUGCGGGAUCGAGUCCCGUACGCAACG [A14G C24G A40G U53A G68C] was ≤ 0.5.
In the case of GUUCCGUUGGCGUAAUGGUAACGCGUCUCCCUCCUAAGGAGAAGACUGCCGGUUCGAGUCCGGUACGGAACG [G50C C62G], the yeast fitness worked out at 0.965.
Consider GUUCCGUUGGCGUCAUGGUAACGCCUGUCCCUCUAAAAGAGAAGACUGCGGGUUCAAGGCCCGUACGGAACG [A14C G25C C27G C34U U35A G38A G56A U59G], for which the yeast fitness was ≤ 0.5.
Consider GUUGUGUUGGCGUAAUGGUAACGCGACUCCCUCAUAAGGAGAAGACUGCGGGUUCGAGUCCCGUACGGAACG [C4G C5U U26A C34A], for which the yeast fitness was ≤ 0.5.
For the variant GUUCUGUUGGCGUAAUGGUGACGCGUCUCCCUCCUAAGGAGAGGACUGCGGGUUCGAGUCCCGUUCGGAACG [C5U A20G A43G A65U], the yeast fitness is ≤ 0.5.
Take GUUCCGUUGGCGUAGUGGUAACGCGUCUCCAUCCUAAGGAGAAGACUGCGGGUUCGAGUCCCGUACGGAACG [A15G C31A]: the yeast fitness was 0.623.
For GUUCCGUUGGCGUAAUGGUAACGCGUCACCCUCCUAAGGAGAAGACUGCGGGUUCGAGUCCUGUACGGAACG [U28A C62U], the yeast fitness stood at 0.86.
For the variant GUUCCGUUGGCGGAAUGGUAAUGCGUCCCCAUCCUAAGGAGAAGACUGCGGGUUCGAGUCCCGUACGGAACG [U13G C22U U28C C31A], the yeast fitness was ≤ 0.5.
Consider GUUCGGUUGGCGUAAUGGUAAUGCGUCGCCCUCCUAAGGAGAAGACUGCGGGUCCGAGUCCCGUGCGGAACG [C5G C22U U28G U54C A65G], for which the yeast fitness was ≤ 0.5.
As to GUUCCGUUGGCGUAAUGGUAACGCAUCUCCCUCCUAAGGAGAAGACUGCGGGUUCGAGUCCCGUACGCAACG [G25A G68C], the yeast fitness stood at 0.938.
As for GUUCCGUUGGCGUAAUGGUAACGCGCUUCCCUCCUAAGGAGAAGACUGCGGGUUCGAGUCCCGUACGGAACG [U26C C27U], the yeast fitness was 1.02.
